Measurements published in ChEMBL document CHEMBL1137658, “Effect of caspofungin on metabolite profiles of Aspergillus species determined by nuclear magnetic resonance spectroscopy” (2007).
Active and inactive are the calls of the source. No cut-off for these calls is given here.

How the values were obtained:
Aspergillus niger [1] = assay: Antifungal activity against Aspergillus niger isolate 05-290-2479 assessed as lowest drug concentration resulting in aberrant hyphal growth after 48 hrs by broth microdilution method; type: functional
Procedure, shortened: (§1)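 Caspofungin tested by modified CLSI M38-A microdilution in RPMI 1640 plus 2% glucose, l-glutamine, MOPS pH 7. Serial dilutions 0.03125 to 16 μg/ml; duplicate plates. MEC = lowest concentration giving aberrant hyphal growth on inverted-microscope examination, read at 48 h.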

Aspergillus terreus [2] = assay: Antifungal activity against Aspergillus terreus isolate 04-188-2548 assessed as lowest drug concentration resulting in aberrant hyphal growth after 48 hrs by broth microdilution method; type: functional; procedure, shortened: as §1
Aspergillus niger [3] = assay: Antifungal activity against Aspergillus niger isolate 05-112-3701 assessed as lowest drug concentration resulting in aberrant hyphal growth after 48 hrs by broth microdilution method; type: functional; procedure, shortened: as §1
Aspergillus flavus [4] = assay: Antifungal activity against Aspergillus flavus isolate 05-314-1100 assessed as lowest drug concentration resulting in aberrant hyphal growth after 48 hrs by broth microdilution method; type: functional; procedure, shortened: as §1
Aspergillus fumigatus [5] = assay: Increase in metabolite production in Aspergillus fumigatus isolate 06-067-1639 assessed as paradoxical increase in glycine betain, fumarate, succinate level at 1 ug/ml after 48 hrs; type: functional, organism-based
Aspergillus nidulans [6] = assay: Inhibition of metabolite production in Aspergillus nidulans isolate 00-202661 assessed as lowest drug concentration required to inhibit 50% fumarate production after 72 hrs in presence of 2 % glucose by NMR spectroscopy; type: functional
Procedure, shortened: (§2)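 A. nidulans grows slowly, so spectra were recorded after 72 h incubation in RPMI 1640-2% glucose-MOPS with drug dilutions. 600-MHz ¹H NMR of culture medium. Fumarate peak integrals plotted against drug concentration. MEP = lowest concentration with ≥50% fall in fumarate.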

Aspergillus terreus [7] = assay: Inhibition of metabolite production in Aspergillus terreus isolate 06-059-2428 assessed as lowest drug concentration required to inhibit 50% ethanol production after 48 hrs in presence of 2 % glucose by NMR spectroscopy; type: functional
Procedure, shortened: (§3)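 Cultures grown in RPMI 1640-2% glucose-MOPS with drug series, 48 h. Culture media analysed by 600-MHz ¹H NMR. MEP taken from stack plots and peak integrals of resolved resonances, as lowest drug concentration suppressing nutrient use or metabolite production by ≥50%. Alternative MEP: lowest concentration raising fumarate >50%.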

Aspergillus terreus [8] = assay: Inhibition of metabolite production in Aspergillus terreus isolate 04-188-2548 assessed as lowest drug concentration required to inhibit 50% ethanol, malate production after 48 hrs in presence of 2 % glucose by NMR spectroscopy; type: functional; procedure, shortened: as §3
Aspergillus fumigatus [9] = assay: Inhibition of metabolite production in Aspergillus fumigatus ATCC 204305 assessed as lowest drug concentration required to inhibit 50% malate production after 48 hrs in presence of 2 % glucose by NMR spectroscopy; type: functional; procedure, shortened: as §3
Aspergillus nidulans [10] = assay: Antifungal activity against Aspergillus nidulans isolate 00-202661 assessed as lowest drug concentration resulting in aberrant hyphal growth after 72 hrs by broth microdilution method; type: functional
Aspergillus fumigatus [11] = assay: Antifungal activity against Aspergillus fumigatus ATCC 204305 assessed as lowest drug concentration resulting in aberrant hyphal growth after 72 hrs by broth microdilution method; type: functional
Aspergillus niger [12] = assay: Inhibition of metabolite production in Aspergillus niger isolate 05-290-2479 assessed as lowest drug concentration required to inhibit 50% citrate production after 48 hrs in presence of 2 % glucose by NMR spectroscopy; type: functional; procedure, shortened: as §3
Aspergillus fumigatus [13] = assay: Antifungal activity against Aspergillus fumigatus ATCC 204305 assessed as lowest drug concentration resulting in aberrant hyphal growth after 48 hrs by broth microdilution method; type: functional; procedure, shortened: as §1
Aspergillus fumigatus [14] = assay: Inhibition of metabolite production in Aspergillus fumigatus isolate 06-067-1639 assessed as inhibition of glycine betaine production at => 1 ug/ml; type: functional, organism-based
Aspergillus flavus [15] = assay: Increase in metabolite production in Aspergillus flavus ATCC 204304 assessed as lowest drug concentration required to increase >50% fumarate production after 48 hrs in presence of 2 % glucose by NMR spectroscopy; type: functional; procedure, shortened: as §3
Aspergillus fumigatus [16] = assay: Antifungal activity against Aspergillus fumigatus isolate 06-067-1639 assessed as lowest drug concentration resulting in aberrant hyphal growth after 48 hrs by broth microdilution method; type: functional; procedure, shortened: as §1
Aspergillus fumigatus [17] = assay: Inhibition of metabolite production in Aspergillus fumigatus ATCC 204305 assessed as lowest drug concentration required to inhibit 50% malate production after 48 hrs in presence of 0.2 % glucose by NMR spectroscopy; type: functional
Procedure, shortened: (§4)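 A. fumigatus ATCC 204305 incubated 48 h and 72 h with caspofungin in RPMI 1640 containing 0.2% glucose instead of 2%. ¹H NMR of medium. MEP from malate peak area, taken at ≥50% reduction.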

Aspergillus fumigatus [18] = assay: Increase in metabolite production in Aspergillus fumigatus ATCC 204305 assessed as paradoxical increase in glycine betaine, fumarate and succinate level at >= 0.5 ug/ml after 48 hrs
Aspergillus niger [19] = assay: Inhibition of metabolite production in Aspergillus niger isolate 05-112-3701 assessed as lowest drug concentration required to inhibit 50% citrate production after 48 hrs in presence of 2 % glucose by NMR spectroscopy; type: functional; procedure, shortened: as §3
Aspergillus fumigatus [20] = assay: Inhibition of metabolite production in Aspergillus fumigatus isolate 06-067-1639 assessed as inhibition of malate and fumarate production at 2 to 4 ug/ml; type: functional
Aspergillus flavus [21] = assay: Increase in metabolite production in Aspergillus flavus isolate 05-314-1100 assessed as lowest drug concentration required to increase >50% fumarate production after 48 hrs in presence of 2 % glucose by NMR spectroscopy; type: functional; procedure, shortened: as §3
Aspergillus flavus [22] = assay: Antifungal activity against Aspergillus flavus ATCC 204304 assessed as lowest drug concentration resulting in aberrant hyphal growth after 48 hrs by broth microdilution method; type: functional; procedure, shortened: as §1
Aspergillus fumigatus [23] = assay: Inhibition of metabolite production in Aspergillus fumigatus ATCC 204305 assessed as lowest drug concentration required to inhibit 50% malate production after 72 hrs in presence of 0.2 % glucose by NMR spectroscopy; type: functional; procedure, shortened: as §4
Aspergillus terreus [24] = assay: Antifungal activity against Aspergillus terreus isolate 06-059-2428 assessed as lowest drug concentration resulting in aberrant hyphal growth after 48 hrs by broth microdilution method; type: functional; procedure, shortened: as §1
Aspergillus nidulans [25] = assay: Inhibition of metabolite production in Aspergillus nidulans isolate 05-326-1785 assessed as lowest drug concentration required to inhibit 50% fumarate production after 72 hrs in presence of 2 % glucose by NMR spectroscopy; type: functional; procedure, shortened: as §2
Aspergillus fumigatus [26] = assay: Inhibition of metabolite production in Aspergillus fumigatus ATCC 204305 assessed as lowest drug concentration required to inhibit 50% glycine betain, fumarate, malate production after 48 hrs in presence of 2 % glucose by NMR spectroscopy; type: functional; procedure, shortened: as §3
Aspergillus fumigatus [27] = assay: Inhibition of metabolite production in Aspergillus fumigatus ATCC 204305 assessed as lowest drug concentration required to inhibit 50% malate production after 72 hrs in presence of 2 % glucose by NMR spectroscopy; type: functional
Procedure, shortened: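 Caspofungin dilutions with A. fumigatus ATCC 204305 in RPMI 1640-2% glucose-MOPS, incubated 72 h. ¹H NMR of medium. MEP = lowest concentration giving ≥50% fall in malate, glycine betaine or fumarate peak areas.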

Aspergillus nidulans [28] = assay: Antifungal activity against Aspergillus nidulans isolate 05-326-1785 assessed as lowest drug concentration resulting in aberrant hyphal growth after 72 hrs by broth microdilution method; type: functional
Aspergillus fumigatus [29] = assay: Increase in metabolite production in Aspergillus fumigatus isolate 06-067-1639 assessed as lowest drug concentration required to increase >50% glycine betaine production after 48 hrs in presence of 2 % glucose by NMR spectroscopy; type: functional

## CC[C@H](C)C[C@H](C)CCCCCCCCC(=O)N[C@H]1C[C@@H](O)[C@@H](NCCN)NC(=O)[C@@H]2[C@@H](O)CCN2C(=O)[C@H]([C@H](O)CCN)NC(=O)[C@H]([C@H](O)[C@@H](O)c2ccc(O)cc2)NC(=O)[C@@H]2C[C@@H](O)CN2C(=O)[C@H]([C@@H](C)O)NC1=O [CASPOFUNGIN]
Aspergillus niger [1]
  Activity: 0.5 µg/mL
Aspergillus terreus [2]
  Activity: 0.03 µg/mL
Aspergillus niger [3]
  Activity: 0.5 µg/mL
Aspergillus flavus [4]
  Activity: 0.03 µg/mL
Aspergillus fumigatus [5]
  Activity: Active
Aspergillus nidulans [6]
  Activity: 2 µg/mL
Aspergillus terreus [7]
  Activity: 0.06 µg/mL
Aspergillus terreus [8]
  Activity: 0.5 µg/mL
Aspergillus fumigatus [9]
  Activity: 0.5 µg/mL
Aspergillus nidulans [10]
  Activity: 2 µg/mL
Aspergillus fumigatus [11]
  Activity: 0.03 µg/mL
Aspergillus niger [12]
  Activity: 0.25 µg/mL
Aspergillus fumigatus [13]
  Activity: 0.03 µg/mL
Aspergillus fumigatus [14]
  Activity: inactive
Aspergillus flavus [15]
  Activity: 0.03 µg/mL
Aspergillus fumigatus [16]
  Activity: 0.03 µg/mL
Aspergillus fumigatus [17]
  Activity: 0.06 µg/mL
Aspergillus fumigatus [18]
  Activity: Active
Aspergillus niger [19]
  Activity: 0.5 µg/mL
Aspergillus fumigatus [20]
  inhibition (INH): 20%
Aspergillus flavus [21]
  Activity: 0.03 µg/mL
Aspergillus flavus [22]
  Activity: 0.03 µg/mL
Aspergillus fumigatus [23]
  Activity: 0.03 µg/mL
Aspergillus terreus [24]
  Activity: 0.03 µg/mL
Aspergillus nidulans [25]
  Activity: 4 µg/mL
Aspergillus fumigatus [26]
  Activity: 0.5 µg/mL
Aspergillus fumigatus [27]
  Activity: 0.03 µg/mL
Aspergillus nidulans [28]
  Activity: 4 µg/mL
Aspergillus fumigatus [29]
  Activity: 1 µg/mL
